Screens from PubChem BioAssay.
The sample as a whole holds a higher share of hits than the screen did.
HUVEC prolif 384 – blocks proliferation of human endothelial cells | AID 648 | actives 1.1% (n = 86,000) | viability, % at 10 µM (by protocol) | HUVEC proliferation, CellTiter-Glo luminescence, 72 h; hits give low values;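 active = viability at or below 30%; inactive = viability above 30%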;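 also: 100% = median luminescence of DMSO-only cell control wells on each plate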
Lung fibro prol – blocks proliferation of human lung fibroblasts; LL 47 human lung fibroblast viability, ATP luminescence; hits give low values; viability, % at 10 µM; actives 1.1% (n = 85,000);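 active = viability at or below 50% in the single dose screen; inactive = viability above 50%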;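 also: compound exposure lasted 72 h before the ATP readout; 100% = median luminescence of untreated cell-only wells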
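Test system: LL 47 human lung fibroblasts / Incubation: 72 h compound exposure at 37 °C after overnight plating / Technique: luminescent ATP detection, CellTiter-Glo / Compound dosing: 0.1% DMSO in all compound wells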
H69AR inhibit – growth inhibitors of human H69AR lung tumor cells. actives 6% (n = 85,000). viability, % at 10 µM. H69AR lung tumor viability, ATP luminescence, 72 h; hits give low values;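 active = viability at or below 40%; inactive = viability above 40%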;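 also: multidrug resistant small cell line overexpressing MRP-1 efflux transporter; 100% = mean luminescence of untreated control wells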
bCat KO growth – beta-catenin-lacking colon tumor cell growth suppression. HCT116 beta-catenin knockout viability, CellTiter-Glo, 60 h; hits give low values. viability, % at 10 µM. actives 1.5% (n = 140,000). AID 818;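 active = viability at or under a set limit, the compound median less 4 SD, cut at about 6% in these data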;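 also: 0% = Hyamine 1622 control at 20 µM and 100% = untreated cell control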
HCT116 PTEN-null – growth suppressors of cells with PTEN tumor suppressor deletion | actives 1.2% (n = 140,000) | viability, % at 10 µM | AID 827 | HCT116 PTEN-null viability, CellTiter-Glo, 60 h; hits give low values;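 active = viability at or below a set limit, 4 SD under the median of all tested compounds, cut at about 3.7% in these data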;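 also: PTEN knockout HCT116 line with beta catenin targeted HCT116 as companion control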
An asterisk follows results filed as active; / = no result shown.

SMILES	HUVEC prolif 384	Lung fibro prol	H69AR inhibit	bCat KO growth	HCT116 PTEN-null
CCOC(=O)CSC1=C(C#N)C(c2ccc3c(c2)OCO3)CC(=O)N1 (stereo not drawn)	69.2	79.5	22.9*	51.0	48.8
CCCc1cc(=O)[nH]c(/N=C(/NC(=O)c2ccccc2)Nc2ccc3c(c2)OCCO3)n1	55.4	75.9	32.4*	/	/
CCOC(=O)c1cccc(Nc2ncnc3ccc(C)cc23)c1	83.6	89.7	21.5*	42.5	46.2
CSc1nc2ccccc2n1CC(=O)Nc1c(C)cccc1C	85.5	106.2	74.8	47.2	61.8
CCCCCCOc1ccc(/C=c2\s/c(=C(/C#N)C(=O)NCc3ccco3)n(-c3ccccc3)c2=O)cc1	/	/	/	4.7*	7.0
Oc1ccc2c(c1)oc1cc(O)ccc12	56.7	75.7	5.2*	82.7	97.2
CCC(C)(C)NC(=O)/C=C/c1cccs1	/	/	/	87.2	93.2
O=C(Cn1c(SCC(=O)N2CCc3ccccc3C2)nc2ccccc21)NC1CCCC1	79.3	94.1	100.2	88.7	98.5
O=C(CC(Nc1ccc(Cl)cc1)C(=O)O)c1ccccc1 (stereo not drawn)	61.5	87.9	103.9	69.8	83.4
CC1=CC(C)(C)N(S(=O)(=O)c2ccc(F)cc2)c2ccc(C)cc21	59.9	50.9	21.7*	14.8	13.8
COc1ccc(/C=N/NC(=O)CC2N=C(Cc3ccccc3)NNC2=O)cc1OC (stereo not drawn)	/	/	/	91.8	100.0
CCN(CC)S(=O)(=O)c1cccc(-c2nnc(SCCCC(=O)c3ccc(F)cc3)o2)c1	102.3	93.4	37.5*	46.1	71.9
O=S(=O)(NC1CCCCC1)c1ccc(Cl)nc1	/	/	/	97.2	103.3
O=c1cc(N2CCC(Cc3ccccc3)CC2)[nH]c(=O)n1C1CCCCC1	72.1	86.8	27.1*	88.0	77.3
O=C(NCCCN1CCOCC1)C(=O)N/N=C/c1c2ccccc2cc2ccccc12	/	/	/	1.6*	2.2*
CCOc1ccc(NC(=O)Nc2cc(OCC(F)(F)F)cc(OCC(F)(F)F)c2)cc1	/	/	/	40.6	17.5
Cc1cc(C)c(S(=O)(=O)N(CC(=O)O)CC(=O)O)c(C)c1	99.5	94.9	98.6	113.1	104.3
O=C(CSc1nc(-c2ccc(F)cc2)cc(C(F)(F)F)n1)NCc1ccco1	97.0	97.6	87.1	104.3	101.7
Cc1cc(C)n(-c2nc(SCCN(C)C)c3c4c(sc3n2)COC(C)(C)C4)n1	/	/	/	1.9*	3.3*
c1ccc(Cn2ncc3c2ncn2nc(-c4ccncc4)nc32)cc1	97.5	99.4	84.5	/	/
O=C(NCSc1ccnc(SCNC(=O)c2ccc(F)cc2)n1)c1ccc(F)cc1	/	/	/	90.8	98.0
O=C(CSCc1cccc(Br)c1)NC1CC1	/	/	/	95.5	95.9
CCOc1cc(CN2CCN(C(=O)c3ccco3)CC2)ccc1OC	94.4	99.0	85.9	91.7	102.2
Cc1cc(C)n(-c2nc3c(c(=O)n(Cc4ccc(Cl)c(Cl)c4)c(=O)n3C)n2C)n1	69.1	90.7	38.0*	/	/
CCc1ccccc1NS(=O)(=O)c1ccc2[nH]cc(C(=O)NCc3ccco3)c(=O)c2c1	27.9*	88.9	70.3	55.8	58.2
SMILES	HUVEC prolif 384	Lung fibro prol	H69AR inhibit	bCat KO growth	HCT116 PTEN-null
Cc1ccc(S(=O)(=O)Nc2cccc(-c3cn4ccsc4n3)c2)cc1	69.7	88.2	30.3*	39.6	32.5
CCOc1ccc2nc(NC(=O)Cn3cnc4c3c(=O)n(C)c(=O)n4C)sc2c1	97.0	104.3	91.4	88.5	102.2
Cn1c(=O)n(C)c2cc(NC(=O)CCl)ccc21	54.4	41.9*	1.5*	8.1	5.2
Cc1cc(C)n(CCc2nc3c4ccccc4nc(SCc4ccc(C#N)cc4)n3n2)n1	76.9	113.5	86.5	/	/
CN1CCN(CCC(=O)N2c3ccccc3Sc3ccc(Cl)cc32)CC1	91.8	89.6	86.1	80.2	75.3
Cc1ccc(S(=O)(=O)Nc2cccc(NC(=O)CN3CCCCC3)c2)cc1	/	/	/	84.1	91.7
CN1CCN(/C=N/C2=C(C#N)C(c3ccccc3)C3=C(CC(C)(C)CC3=O)O2)CC1 (stereo not drawn)	85.8	91.9	38.7*	105.1	100.6
O=c1cc(Nc2ccc3c(c2)OCO3)[nH]c(=O)n1-c1ccc(Br)cc1	75.6	97.1	35.4*	82.4	97.2
COc1ccc2[nH]c3nc(SCC(=O)Nc4ccc5c(c4)OCO5)nnc3c2c1	/	/	/	74.5	74.0
Cc1sc2nc(SCC(=O)NCc3ccco3)n(C)c(=O)c2c1C	83.5	100.1	89.8	98.6	112.2
CCC1(C)NC(=O)N(CC(=O)N2N=C(c3ccccc3)CC2c2ccc(OC)cc2)C1=O (stereo not drawn)	/	/	/	91.6	83.3
Cc1cc2c(ccc3c2no[n+]3[O-])nn1	99.0	91.9	36.7*	68.6	72.4
CC(C)CC(=O)Nc1ccc(N2CCOCC2)cc1	98.7	101.0	86.8	82.7	105.0
COc1cc(/C=C/C(=O)c2ccc(C)c([N+](=O)[O-])c2)cc(OC)c1O	/	/	/	2.4*	3.0*
CC1(C)CC(=O)c2cn3nc(C(F)(F)F)nc3nc2C1	91.9	99.4	87.8	101.1	89.3
Cn1c(-c2ccc3c(c2)OCO3)cnc1NCc1cccc(Cl)c1	39.2	89.0	33.0*	86.5	69.6
CCN(CCNC(=O)C1CCCN(Cc2nc(-c3ccc(OC)cc3)oc2C)C1)c1ccccc1 (stereo not drawn)	4.7*	/	32.0*	13.3	13.3
Cc1cc(NC(=O)CSc2nc3c(c(=O)n(C)c(=O)n3C)n2C(C)C)no1	100.5	97.4	89.9	98.4	103.4
CCCc1ccc(-c2cc(NC(=O)CSc3nnc(N)s3)n(-c3ccccc3)n2)cc1	/	/	/	84.4	61.3
CCOC(=O)C1=C(C)NC2=C(C(=O)CC(c3cccs3)C2)C1c1cccs1 (stereo not drawn)	41.5	57.5	15.0*	18.4	17.6
COc1ccc(-c2ccc(C#N)c(SCC(=O)NCCc3ccccc3)n2)cc1OC	/	/	/	5.7*	4.0
c1ccc(C2C3=C(Nc4ncnn42)c2ccccc2CCC3)cc1 (stereo not drawn)	94.8	88.7	77.8	94.4	90.7
Cc1cccc(-n2ncc3c(NCc4ccco4)ncnc32)c1	73.4	89.0	26.3*	24.3	31.6
COc1ccc(-n2c(N)c(C(=O)NCc3ccco3)c3nc4ccccc4nc32)c(OC)c1	68.6	89.3	32.5*	67.1	72.1
CCOC(=O)Cc1csc(NC(=O)NC2(C(F)(F)F)Oc3ccc(Cl)cc3O2)n1 (stereo not drawn)	/	/	/	81.8	75.5
SMILES	HUVEC prolif 384	Lung fibro prol	H69AR inhibit	bCat KO growth	HCT116 PTEN-null
Cc1ccc(-n2nc(C)c(Sc3ccccc3[N+](=O)[O-])c2N)cc1	/	/	/	73.3	76.3
OCCN1CCN(CCCN2c3ccccc3Sc3ccc(C(F)(F)F)cc32)CC1	2.9*	47.2*	0.8*	1.7*	1.5*
C=CCn1c(C)cc(C(=O)COC(=O)CNC(=O)c2ccccc2)c1C	/	/	/	102.8	95.3
N#Cc1cc2c(nc1SCC(=O)Nc1sc3c(c1C#N)CCC3)CCCCC2	78.9	86.3	19.6*	83.8	75.4
Cc1ccccc1N=Nc1ccc(O)c2ncccc12	/	/	/	15.8	10.9
CCOc1ccc(NC(=O)C/C(N)=N/O)cc1	94.1	95.0	95.1	92.4	96.8
COc1ccc(C(CC(=O)NCc2ccco2)c2ccc(F)cc2)cc1 (stereo not drawn)	91.7	91.0	96.7	85.9	83.3
